Measurements published in PubChem BioAssay.
Inconclusive results are not listed.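 How the source made its calls, unless noted: active means RAM network inhibition above 8.4% in each of two replicates, 3 SD over the compound average; inconclusive means above 8.4% inhibition in only one replicate; inactive means 8.4% inhibition or less in each replicate.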

Legend:
[1] = S. cerevisiae growth inhibition in permissive medium (OD615), pilot counter-assay for S. cerevisiae lifespan shortening project, permissive growth control (AID 705;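 active means growth inhibition above 25% in both replicates, a cutoff set 3 SD above the mean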); conditions: OD615, 24 h, at 10 µM, stronger effect = higher value
Outline: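 assay system = Saccharomyces cerevisiae strain carrying genetically modified DeaD replicative-lifespan system | technique = absorbance (optical density) at 615 nm | buffer or medium = permissive raffinose/galactose medium | timing = cells pre-grown 4 h, then 24 h compound exposure, 30 °C humidified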

[2] = S. cerevisiae growth inhibition in restrictive medium, OD615, pilot screen, restrictive growth control, yeast lifespan reduction project (AID 706;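 active means growth inhibition above a set limit, 3 SD over mean compound inhibition, in both replicates, cut at about 43% in these data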;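 further: modified DeaD lifespan yeast strain shifted to restrictive glucose medium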); conditions: OD615, 48 h, at 10 µM, stronger effect = higher value
Outline: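 System: modified S. cerevisiae. Buffer or medium: CSMM-D glucose medium. Incubation: 4 h pre-growth plus 48 h compound exposure, 30 °C. Detection: absorbance (optical density) measured at 615 nm.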

[3] = doxorubicin toxicity protection in MRP-1 cells – H69AR cells, CellTiter-Glo, duplicate, MRP-1 activator project, pilot screen (AID 807;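 active means viability increase at or above a cutoff of the median across tested compounds plus 3 SD, cut at about 8.5% in these data, passing the limit was not always enough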;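 further: compound pretreatment 18-22 h then 72 h combined with doxorubicin; 0% = doxorubicin alone and 100% = vehicle without doxorubicin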); conditions: H69AR viability with doxorubicin, CellTiter-Glo luminescence; at 10 µM; stronger effect = higher value
[4] = viability of HCT116 without oncogenic beta-catenin – human colon tumor cells, pilot screen (AID 823;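 active means cell viability at or below a set limit in both duplicate runs, the limit being the all-compound median minus 4 SD, cut at about 23% in these data, passing the limit was not always enough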;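 further: 0% = wells killed by 20 µM Hyamine and 100% = untreated DMSO cell wells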); conditions: HCT116 beta-catenin knockout viability, CellTiter-Glo, 60 h; at 10 µM; stronger effect = lower value
[5] = viability of PTEN-null HCT116 cells – cell-based, HCT116 clonal line, CellTiter-Glo, pilot screen (AID 824;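 active means viability at or below 27.92% in each of two runs, the all-compound median minus 4 SD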;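 further: 0% = 20 µM Hyamine control and 100% = vehicle cell control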); conditions: HCT116 PTEN-deleted viability, 60 h, at 10 µM, stronger effect = lower value
[6] = RAM pathway blockade in budding yeast – dse1pr::URA3 reporter, 5-FOA selection, pilot screen (AID 869;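 active means inhibition over a set limit, the all-compound mean plus 3 SD, in both replicate runs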;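 further: 0% = DMSO wells with no growth and 100% = 10 µM 1-NA-PP1 with full growth; RAM network block rescues cells from 5-FOA so hits raise OD615 growth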); conditions: S. cerevisiae dse1pr::URA3 5-FOA growth, OD615, 2 d; at 10 µM; stronger effect = higher value; strain carries analog-sensitive mutant Cbk1 kinase
[7] = RAM signaling pathway blockade in yeast – S. cerevisiae, Pdr1DBD-CYC8 efflux-inhibited sensitized strain, primary screen (AID 1298);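 further: 0% = DMSO untreated cells without growth and 100% = 10 µM 1-NA-PP1 full growth; higher means more yeast growth rescued from 5-FOA killing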; conditions: S. cerevisiae cbk1-as DSE1-URA3 strain, 5-FOA growth OD615, 2 d; at 50 µM; stronger effect = higher value

COC(=O)c1ccccc1N(Cc1ccccc1)S(C)(=O)=O
inactive: growth inhibition [1] -3.77% | growth inhibition [2] -8.56% | viability increase [3] -4.02% | viability [4] 90.6% | viability [5] 105% | inhibition [6] -0.425% | RAM network inhibition [7] 1.83%

CC(=O)Nc1nnc(-c2ccc3c(c2)CCCC3)o1
inactive: growth inhibition [1] -12.7% | growth inhibition [2] 3.68% | viability increase [3] -0.69% | viability [4] 95% | viability [5] 88.3% | inhibition [6] 1.36% | RAM network inhibition [7] 4.21%

Oc1c(C(c2ccccc2)N2CCN(Cc3ccccc3)CC2)sc2ncnn12 (stereo not drawn)
inactive: growth inhibition [1] -6.68% | growth inhibition [2] -5.08% | viability increase [3] 1.62% | viability [4] 89.7% | viability [5] 84.7% | inhibition [6] 1.79% | RAM network inhibition [7] 0.68%

COc1ccc(C2C3=C(CC(C)(C)CC3=O)Nc3c2c(=O)[nH]c(=O)n3Cc2ccccc2)cc1 (stereo not drawn)
inactive: growth inhibition [1] -7% | growth inhibition [2] 6.84% | viability increase [3] -2.53% | viability [4] 89.5% | viability [5] 74.5% | inhibition [6] 1.65% | RAM network inhibition [7] 6.38%

O=C(Nc1ccc(N2CCOCC2)cc1)NC1CCCCC1
inactive: growth inhibition [1] -0.89% | growth inhibition [2] 1.07% | viability increase [3] -1.27% | viability [4] 103% | viability [5] 101% | inhibition [6] -0.22% | RAM network inhibition [7] 9.28%

COCCNS(=O)(=O)c1cccc2cccnc12
inactive: growth inhibition [1] -1.37% | growth inhibition [2] 12.8% | viability increase [3] -1.69% | viability [4] 97.8% | viability [5] 92.2% | inhibition [6] 2.52% | RAM network inhibition [7] 2.27%

O=C(O)c1ccc(NC(=O)C2C3CCC(C3)C2C(=O)O)cc1 (stereo not drawn)
inactive: growth inhibition [1] 7% | growth inhibition [2] -0.915% | viability increase [3] -0.12% | viability [4] 101% | viability [5] 98.8% | inhibition [6] 0.345% | RAM network inhibition [7] 0.46%

Cn1nc(-c2ccc(Cl)cc2)c2cc(C(=O)N3CCOCC3)sc21
inactive: growth inhibition [1] -6.13% | growth inhibition [2] 4.78% | viability increase [3] -5.6% | viability [4] 89.4% | viability [5] 80.5% | inhibition [6] 1.29% | RAM network inhibition [7] 3.38%

CNC(=O)c1sc2nc(-c3ccc(OC)cc3)cn2c1C
inactive: growth inhibition [1] 3.27% | growth inhibition [2] 2.45% | viability increase [3] 1.57% | viability [4] 104% | viability [5] 106% | inhibition [6] 2% | RAM network inhibition [7] 0.64%

CCC(=O)N=c1sc2c(OC)ccc(OC)c2n1C
inactive: growth inhibition [1] -7.02% | growth inhibition [2] -7.99% | viability increase [3] -4.85% | viability [4] 92.4% | viability [5] 91.2% | inhibition [6] 1.68% | RAM network inhibition [7] 2.04%

COC(=O)c1ccccc1NC(NC(=O)c1ccco1)C(=O)c1ccc(C)cc1 (stereo not drawn)
inactive: growth inhibition [1] -0.235% | growth inhibition [2] -5.5% | viability increase [3] -4.41% | viability [4] 79% | viability [5] 70.3% | inhibition [6] 4.25% | RAM network inhibition [7] 7.66%

Cc1c(-n2cc(C(=O)O)c(=O)c3cc(F)c(N4CCCC4)c(F)c32)c(=O)n(-c2ccccc2)n1C
inactive: growth inhibition [1] -5.81% | growth inhibition [2] -11.4% | viability increase [3] -2.19% | viability [4] 98.8% | viability [5] 87.8% | inhibition [6] 2.6% | RAM network inhibition [7] 5.65%

O=c1[nH]c(NC2CCCCC2)nnc1Cc1ccccc1
inactive: growth inhibition [1] -10% | growth inhibition [2] -5.11% | viability increase [3] 0.04% | viability [4] 102% | viability [5] 97.6% | inhibition [6] 2.53% | RAM network inhibition [7] 1.52%

Cc1nnc(SCCC(C)C)[nH]c1=O
inactive: growth inhibition [1] -1.1% | growth inhibition [2] 0.225% | viability increase [3] -2.93% | viability [4] 101% | viability [5] 99.7% | inhibition [6] 0.745% | RAM network inhibition [7] 3.25%

COc1cccc(C2CC(=O)NC(SC)=C2C#N)c1 (stereo not drawn)
inactive: growth inhibition [1] -1.85% | growth inhibition [2] -4.75% | viability increase [3] -2.47% | viability [4] 98.7% | viability [5] 95.7% | inhibition [6] -0.015% | RAM network inhibition [7] 2.87%

O=C(c1cc2ccccc2cc1OCC(O)CN1CCCCC1)N1CCCCC1 (stereo not drawn)
inactive: growth inhibition [1] 2.48% | growth inhibition [2] 0.51% | viability increase [3] -4.18% | viability [4] 86.6% | viability [5] 83.5% | inhibition [6] 0.285% | RAM network inhibition [7] -0.89%

CCCSc1nnc2nc(C)cc(C)n12
inactive: growth inhibition [1] -2.7% | growth inhibition [2] 1.39% | viability increase [3] -0.95% | viability [4] 103% | viability [5] 101% | inhibition [6] 2% | RAM network inhibition [7] -0.46%

CCSc1nnc2c(n1)[nH]c1c(C)cccc12
inactive: growth inhibition [1] -6.89% | growth inhibition [2] -1.28% | viability increase [3] -5.1% | viability [4] 47.9% | viability [5] 65.5% | inhibition [6] 4% | RAM network inhibition [7] 4.68%

CCOC(=O)N1CCN(C(=O)c2cn(-c3ccc(C)c(C)c3)c(=O)c3ccccc23)CC1
inactive: growth inhibition [1] -10.6% | growth inhibition [2] -0.85% | viability increase [3] -2.69% | viability [4] 85.6% | viability [5] 94.4% | inhibition [6] 0.51% | RAM network inhibition [7] -0.53%

COC(=O)C1=C(C)N(C)C(=O)NC1c1ccc(O)c(OC)c1 (stereo not drawn)
inactive: growth inhibition [1] 0.58% | growth inhibition [2] -7.74% | viability increase [3] -0.98% | viability [4] 105% | viability [5] 98.9% | inhibition [6] 0.425% | RAM network inhibition [7] 6.2%

CC(=O)Nc1ccc(S(=O)(=O)n2cnc3cc(C)c(C)cc32)cc1
inactive: growth inhibition [1] -7.58% | growth inhibition [2] 1.31% | viability increase [3] -0.2% | viability [4] 99.6% | viability [5] 92.2% | inhibition [6] -0.09% | RAM network inhibition [7] 1.45%

c1ccc(-c2cnc(-c3cccnc3)o2)cc1
inactive: growth inhibition [1] 0.08% | growth inhibition [2] 7.29% | viability increase [3] -4.72% | viability [4] 95.5% | viability [5] 94.4% | inhibition [6] 2.12% | RAM network inhibition [7] 1.68%

OCCn1c(SCCOc2ccccc2F)nc2ccccc21
inactive: growth inhibition [1] -4.44% | growth inhibition [2] -1.06% | viability increase [3] -3.24% | viability [4] 91.5% | viability [5] 88.4% | inhibition [6] 2.67% | RAM network inhibition [7] 2.71%

Cc1noc(/C=C/N(C)C)c1S(=O)(=O)N1CCN(c2ccccc2)CC1
inactive: growth inhibition [1] -14.8% | growth inhibition [2] -3.67% | viability increase [3] -2.94% | viability [4] 95.9% | viability [5] 90.8% | inhibition [6] 2.37% | RAM network inhibition [7] 7.31%
